The test system of assay [1] is Plasmodium falciparum. The assay can be described thus: Antimalarial activity against Plasmodium falciparum 3D7. Format: functional, organism-based.
The test system of assay [2] is CHO. The assay can be described thus: Cytotoxicity against CHO cells. Format: cell-based. The conditions noted are these: Cricetulus griseus.
A short description of assay [3]: Cytotoxicity against human OCI-AML1 cells. Format: functional, cell-based.
Assay [4] concerns the target Orotidine 5'-phosphate decarboxylase (Methanobacterium thermoautotrophicum) (UniProt O26232). Kind of assay: Covalent binding affinity to Methanobacterium thermoautotrophicum 5'-monophosphate decarboxylase by mass spectroscopy analysis. To be noted: Methanothermobacter thermautotrophicus. The method in brief: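 Mt ODCase incubated overnight at room temperature with inhibitor (25 mM, in the dark; or 388 mM with 200 μM enzyme) in 50 mM Tris pH 7.5, 20 mM DTT, 40 mM NaCl. Enzyme mass measured by mass spectrometry against an inhibitor-free control; covalent adduct taken from a mass increase over native enzyme.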

The target in assay [5] is Orotidine 5'-phosphate decarboxylase (Methanobacterium thermoautotrophicum, UniProt O26232). The assay can be described thus: Irreversible inhibition of Methanobacterium thermoautotrophicum 5'-monophosphate decarboxylase.
Sequence of Orotidine 5'-phosphate decarboxylase (O26232 whole entry): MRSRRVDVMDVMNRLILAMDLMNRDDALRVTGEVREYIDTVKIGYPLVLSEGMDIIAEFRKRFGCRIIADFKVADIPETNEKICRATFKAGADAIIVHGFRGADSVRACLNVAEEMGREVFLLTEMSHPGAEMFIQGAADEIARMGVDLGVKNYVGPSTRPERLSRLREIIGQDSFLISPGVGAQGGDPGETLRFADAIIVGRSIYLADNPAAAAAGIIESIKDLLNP

Structures are written as SMILES. The source made the active and inactive calls. The rule behind the calls is not given here.

Sequence of Orotidine 5'-phosphate decarboxylase (Methanobacterium thermoautotrophicum) (O26232 whole entry, looked up): as the sequence (O26232 whole entry) above

In the case of `[N-]=[N+]=Nc1cc(=O)[nH]c(=O)n1[C@@H]1O[C@H](CO)[C@@H](O)[C@H]1F`, the IC50 is greater than 1000 µM in assay [1], greater than 2000 µM in assay [2] and greater than 50 µM in assay [3].
The like results for `N#Cc1cc(=O)[nH]c(=O)n1[C@@H]1O[C@H](CO)[C@@H](O)[C@H]1F` were, in that order, greater than 1000 µM, greater than 600 µM and greater than 50 µM.
For the molecule `[N-]=[N+]=Nc1cc(=O)[nH]c(=O)n1[C@@H]1O[C@H](COP(=O)(O)O)[C@@H](O)[C@H]1F`, the outcome in assay [4] was Active. Besides, the Ki in assay [5] worked out at 1200 µM.
Consider `N#Cc1cn([C@@H]2O[C@H](CO)[C@@H](O)[C@H]2F)c(=O)[nH]c1=O`, for which the values for the IC50 in assay [1], in assay [2] and in assay [3] were 1090 µM, greater than 1000 µM and greater than 50 µM, respectively.
The like results for `O=c1cc(I)n([C@@H]2O[C@H](CO)[C@@H](O)[C@H]2F)c(=O)[nH]1` were, in that order, greater than 6000 µM, 1360 µM and greater than 50 µM.
As for `O=c1cc(I)n([C@@H]2O[C@H](CP(=O)(O)O)[C@@H](O)[C@H]2F)c(=O)[nH]1`, the result in assay [4] was Active.
As to `NC(=O)c1cc(=O)[nH]c(=O)n1[C@@H]1O[C@H](CO)[C@@H](O)[C@H]1F`, the IC50 in assay [1] was greater than 2000 µM; in assay [2], greater than 1000 µM; in assay [3], greater than 50 µM.

The values above are taken from ChEMBL document CHEMBL1765012, “Novel interactions of fluorinated nucleotide derivatives targeting orotidine 5'-monophosphate decarboxylase” (J Med Chem, 2011).
